The results in this text go back to ChEMBL document CHEMBL4513216, “Probing the Open Global Health Chemical Diversity Library for Multistage-Active Starting Points for Next-Generation Antimalarials” (ACS Infect Dis, 2020).

A short description of the series: Toxicity liver stage against HepG2, at 10uM. Type of series: cell-based. The arrangement: test concentration 10 uM, cell line HepG2-A16-CD81EGFP. The note with it: human, HepG2-A16-CD81EGFP cells; read-out: INHIBITION
Summed up:
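Uninfected HepG2-A16-CD81EGFP cells, 3 × 10^3 per well, 1536-well, plated on prespotted compound at 10 μM final, parasite-free screening media added to match infected plates; puromycin 10 μM positive, DMSO 0.5% negative; run in parallel with 48 h PbLuc assay at 37 °C, 5% CO2; viability by CellTiter-Glo luminescence, normalized to controls.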
As for `O=C(NC1CCOCC1)c1cccc(C2CCCNC2)c1` (centres undefined), the cytotoxicity at 10 µM turned out to be 2.58%. In the case of `CCOc1cccc(CN2CCCn3nc(CNS(C)(=O)=O)cc3C2)c1` it was -4.01%; in that of `O=C(COCC1CCCO1)N(Cc1cccnc1)c1ccc(F)cc1` (centres undefined), -2.04%; in that of `NC(=O)C1CCN(c2cncc(-n3cccn3)n2)CC1`, 12.5%. Next, `Cc1cccc(CN2CCCC3(CCN(CC(=O)N(C)C)C3=O)C2)n1` (centres undefined): -119%; `Cc1cc(C(C)NC(=O)c2c[nH]c(=O)c(Cl)c2)c(C)o1` (centres undefined): 12.5%. `O=C1NCCN1C1CCCN(Cc2nnc(-c3ccc(F)cc3)o2)C1` (centres undefined): the cytotoxicity at 10 µM was -7.69%.

Turning to `COCC1CC2(CCN(Cc3ccco3)CC2)CN1C(C)C` (centres undefined), the cytotoxicity at 10 µM is 0.0448%. For `CSC(C)C(=O)N(C)CC(=O)Nc1ccc(Br)cn1` (centres undefined), the cytotoxicity at 10 µM was -7.18%. Next, `O=C(NC1CCN(C2CC2)CC1)c1cc(Cl)ccc1-n1cnnn1`: 3.43%; `Cn1ncc2c(NCC3CCS(=O)(=O)C3)nc(C3CCCC3)nc21` (centres undefined): -5.1%. In the case of `COCCN1CCC2(CC1)CC(Nc1ccc(C)nn1)CO2` (centres undefined) it was -0.818%.

Consider `Cn1ccc2c(C(=O)N3CCCC3c3noc(C4CC4)n3)cccc21` (centres undefined), for which the cytotoxicity at 10 µM is -7.82%. Next, `Cn1cnnc1C1CCN(C(=O)CCCOCc2ccccc2)CC1`: -7.06%; `FC(F)(F)CCc1ccnc(NC2CCOC2)n1` (centres undefined): 16.4%. In the case of `CCOc1ccccc1C(=O)NCc1nncn1C1CC1` it was 3.3%; in that of `COc1ccc(O[C@H]2COCCN(C(=O)c3ccno3)C2)cc1`, -2.41%. In the case of `CC(=O)Nc1cc(C(C)(C)C)sc1C#N` it was 10.3%; in that of `O=c1[nH]c2nc(NC3CC3)ncc2c(=O)n1-c1ccc(F)cc1`, -4.06%; in that of `COc1ncc(-c2nccn2CCN(C)C)cn1`, -17.4%. With `CCc1ccc(C(=O)N2C[C@@H]3COC[C@@H](C(=O)NC)[C@@H]3C2)cc1`, the cytotoxicity at 10 µM came out at 1.58%. Next, `COCCc1noc(C2CCCN(c3ncnc4c3CCC4)C2)n1` (centres undefined): 19.3%; `Cc1ccc(NC2CCN(C(=O)CCCc3cccs3)CC2)nn1`: -8.49%; `CN(CCCc1n[nH]c(N)c1C#N)C(=O)NC1CC1`: 5.85%. In the case of `O=C(NCC1(O)CCOC1)NCC1(c2ccccc2Cl)CCC1` (centres undefined) it was -50.8%; in that of `CC(C)c1cc(C(=O)N[C@H]2CN(C3CCOCC3)C[C@@H]2C2CC2)no1`, 6.31%.

Take `CC1(C)OC(=O)N(CCCC(=O)c2ccc(F)cc2)C1=O`: the cytotoxicity at 10 µM is -4.87%.

Regarding `Cn1c(Nc2cn[nH]c2)c(C#N)c(=O)n(C)c1=O`, the cytotoxicity at 10 µM is 14.9%. Next, `Cn1cc(CCNC(=O)c2cc3ccccc3nc2N2CCCC2)cn1`: -1.29%; `Cc1[nH]c(=O)sc1S(=O)(=O)N1CCCC1C(=O)NC1CC1` (centres undefined): 5.36%. Next, `CCOCc1cnc2n1CCN(Cc1nc(C)cs1)C2C` (centres undefined): 10.2%; `O=C(CN(Cc1cccs1)C1CCS(=O)(=O)C1)NCCc1cccs1` (centres undefined): -11.5%; `CN(C)CCOCC1CN(Cc2cccs2)Cc2ccnn2C1` (centres undefined): -0.903%. In the case of `CC(C)NC(=O)[C@@]12CCO[C@@H]1CCN(Cc1ccc3c(c1)OCO3)C2` it was -1.34%.

As for `C=c1ncsc1=C1NN=C(C2CCCN2C(=O)Cn2cccn2)O1` (centres undefined), the cytotoxicity at 10 µM is 4%. In the case of `CN(C)C(=O)N1CCC2(CC1)CCN(c1ncccn1)C2` it was -1.05%; in that of `Cc1cc(N2CCN(C(=O)c3cc(Cl)c[nH]3)CC2)nc(N)n1`, -6.28%; in that of `C=C(C)COc1ccccc1CN1CCC(NC(C)=O)CC1`, 11.9%. Next, `O=C([C@@H]1CCO[C@@H]2CCN(Cc3ccc(F)cc3)C[C@H]21)N1CCCCO1`: 11.9%.
